Columns and labels:
[1] = molecular target: T1, ct-AChBP (Capitella teleta acetylcholine-binding protein) (Capitella teleta, UniProt I6L8L2); assay: STD NMR displacement titration with choline as reporter ligand
T1 sequence (I6L8L2 1-224): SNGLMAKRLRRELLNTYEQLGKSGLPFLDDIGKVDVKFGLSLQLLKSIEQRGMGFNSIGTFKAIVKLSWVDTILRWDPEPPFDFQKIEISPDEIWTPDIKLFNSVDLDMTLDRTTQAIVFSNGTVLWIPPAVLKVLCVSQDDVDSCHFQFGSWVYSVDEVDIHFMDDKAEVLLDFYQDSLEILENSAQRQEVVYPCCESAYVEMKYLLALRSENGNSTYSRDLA
How it was run: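 C-terminally V5/His-tagged ct-AChBP, stably expressed in HEK293-f cells, purified from medium by cobalt affinity then Superdex 200. 5 μM protein with 100 μM choline in 25 mM phosphate pH 7.0, 100% D2O, titrated with test compound; 16K scans; choline CH2 STD peaks tracked. KD fitted by competition equation using choline KD from shift/line-width titration; standard errors from asymptotic covariance matrix.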

[2] = molecular target: T1, ct-AChBP (Capitella teleta acetylcholine-binding protein); assay: 1H NMR direct titration
[3] = molecular target: T1, ct-AChBP (Capitella teleta acetylcholine-binding protein); assay: STD NMR displacement titration with acetylcholine as reporter ligand
[4] = molecular target: Capitella teleta acetylcholine-binding protein (Capitella teleta); assay: NMR titration

Compound: CC(=O)OCC[N+](C)(C)C [ACh, acetylcholine]
- Kd [1]: 28.7 ± 1.7 µM

Compound: C[N+](C)(C)CCO [Ch, choline]
- Kd [2]: 163 ± 37 µM

Compound: CN1CCC[C@H]1c1cccnc1 [Nic, nicotine]
- Kd [3]: 209 ± 51 nM

Compound: α-bungarotoxin (from UniProt P60615 22-95) (natural protein)
- Kd [4]: 110 nM
